The source of these data is ChEMBL document CHEMBL3045048, “Synthesis and antifungal action of new tricyclazole analogues” (2004).

The test system of experiment [1] is Botrytis cinerea. In words: microbe, parasite or virus in culture. The format is functional. The settings on record: 120 h, read-out: GI.
Experiment [2] deals with Botrytis cinerea. In words: microbe, parasite or virus in culture. The format is functional. The settings on record: 120 h, read-out: GI. The source holds these as a separate data set.
Experiment [3] has as its system Botrytis cinerea. In words: microbe, parasite or virus in culture. The settings on record: 120 h, read-out: GI. Type of experiment: functional. The source holds these as a separate data set.
Experiment [4] has as its system Botrytis cinerea. In words: microbe, parasite or virus in culture. Type of experiment: functional. The settings on record: 120 h, read-out: GI. This is another data set of the same source.
The subject of experiment [5] is Pyricularia grisea. In words: microbe, parasite or virus in culture. The format is functional. The settings on record: 120 h, read-out: GI.
The test system of experiment [6] is Pyricularia grisea. In words: microbe, parasite or virus in culture. The format is functional. The settings on record: 120 h, read-out: GI. The source holds these as a separate data set.
Experiment [7] has as its system Pyricularia grisea. In words: microbe, parasite or virus in culture. Type of experiment: functional. The settings on record: 120 h, read-out: GI. The source holds these as a separate data set.
Experiment [8] concerns Pyricularia grisea. In words: microbe, parasite or virus in culture. The format is functional. As to conditions: 120 h, read-out: GI. The source holds these as a separate data set.
The subject of experiment [9] is Berkeleyomyces basicola. In words: microbe, parasite or virus in culture. Type of experiment: functional. As to conditions: 120 h, read-out: GI.
The test system of experiment [10] is Berkeleyomyces basicola. In words: microbe, parasite or virus in culture. Type of experiment: functional. The settings on record: 120 h, read-out: GI. The source holds these as a separate data set.
The subject of experiment [11] is Alternaria solani. In words: microbe, parasite or virus in culture. Type of experiment: functional. As to conditions: 120 h, read-out: GI.
For experiment [12], the system named is Alternaria solani. In words: microbe, parasite or virus in culture. The format is functional. As to conditions: 120 h, read-out: GI. This is another data set of the same source.
Experiment [13] has as its system Sclerotinia minor. In words: microbe, parasite or virus in culture. Type of experiment: functional. As to conditions: 120 h, read-out: GI.
In experiment [14] the test system is Sclerotinia minor. In words: microbe, parasite or virus in culture. The format is functional. The settings on record: 120 h, read-out: GI. The source holds these as a separate data set.
Experiment [15] deals with Penicillium crustosum. In words: microbe, parasite or virus in culture. The settings on record: 120 h, read-out: GI. The format is functional.
The subject of experiment [16] is Penicillium crustosum. In words: microbe, parasite or virus in culture. The format is functional. As to conditions: 120 h, read-out: GI. The source holds these as a separate data set.
Experiment [17] relates to Penicillium italicum. In words: microbe, parasite or virus in culture. Type of experiment: functional. The settings on record: ATCC 48952, 120 h, read-out: GI.
The test system of experiment [18] is Penicillium italicum. In words: microbe, parasite or virus in culture. The settings on record: ATCC 48952, 120 h, read-out: GI. The format is functional. This is another data set of the same source.
In experiment [19] the test system is Trichoderma viride. In words: microbe, parasite or virus in culture. Type of experiment: functional. The settings on record: 120 h, read-out: GI.
The subject of experiment [20] is Trichoderma viride. In words: microbe, parasite or virus in culture. The format is functional. The settings on record: 120 h, read-out: GI. This is another data set of the same source.
For experiment [21], the system named is Trichoderma harzianum. In words: microbe, parasite or virus in culture. Type of experiment: functional. The settings on record: (Pers.)-Tul, 120 h, read-out: GI.
The subject of experiment [22] is Trichoderma harzianum. In words: microbe, parasite or virus in culture. As to conditions: (Pers.)-Tul, 120 h, read-out: GI. The format is functional. This is another data set of the same source.
Experiment [23] has as its system Penicillium crustosum. In words: Antifungal activity against Penicillium crustosum assessed as color variation of hyphae at 200 ug/ml after 5 days by electron microscopy. The format is functional, organism-based. The gist of the method: (§1)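 Mycelium disks (10 mm) from stationary-phase cultures were grown on cellophane over PDA at 26 ± 1 °C to log phase. They were then moved to PDA containing compound at 200 µg mL-1 from DMSO stock (final DMSO 0.1%), with 0.1% DMSO controls. Pigmentation was judged visually and photographically against untreated cultures of the same age.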

The test system of experiment [24] is Pyricularia grisea. In words: Antifungal activity against Magnaporthe grisea assessed as bleaching of hyphae at 200 ug/ml after 5 days by electron microscopy. The format is functional, organism-based. The method in brief: as §1
Experiment [25] has as its system Alternaria solani. In words: Antifungal activity against Alternaria solani Nees assessed as bleaching of hyphae at 200 ug/ml after 5 days by electron microscopy. Type of experiment: functional, organism-based. The gist of the method:
as §1

Experiment [26] concerns Botrytis cinerea. In words: Antifungal activity against Botryotinia fuckeliana assessed as inhibition of pigmentation of hyphae at 200 ug/ml after 5 days by electron microscopy. The format is functional, organism-based. The method in brief: as §1
The subject of experiment [27] is Botrytis cinerea. In words: Antifungal activity against Botryotinia fuckeliana assessed as anamalous stratification at septa at 200 ug/ml after 5 days by electron microscopy. The format is functional, organism-based.
The subject of experiment [28] is Botrytis cinerea. In words: Antifungal activity against Botryotinia fuckeliana assessed as increased quantities of material in immediate layer of cell wall at 200 ug/ml after 5 days by electron microscopy. The format is functional, organism-based.
Experiment [29] relates to Sclerotinia minor. In words: Antifungal activity against Sclerotinia minor assessed as color variation of hyphae at 200 ug/ml after 5 days by electron microscopy. Type of experiment: functional, organism-based. The gist of the method: as §1
The test system of experiment [30] is Berkeleyomyces basicola. In words: Antifungal activity against Thielaviopsis basicola Went assessed as color variation of hyphae at 200 ug/ml after 5 days by electron microscopy. The format is functional, organism-based. The gist of the method:
as §1

In experiment [31] the test system is Penicillium italicum. In words: Antifungal activity against Penicillium italicum ATCC 48952 assessed as color variation of hyphae at 200 ug/ml after 5 days by electron microscopy. The format is functional, organism-based. The method in brief: as §1
Experiment [32] has as its system Trichoderma harzianum. In words: Antifungal activity against Trichoderma harzianum (Pers.)-Tul assessed as color variation of hyphae at 200 ug/ml after 5 days by electron microscopy. The format is functional, organism-based. The method in brief:
as §1

Activity calls are given as the source filed them. The calls are words filed in the database; no cut-off is given here.

On to `Cn1ncc2sc3nncn3c21`, for which the inhibition of growth at 200 µg/mL worked out at 32.2% in the experiment on Botrytis cinerea [1] and 43.4% in the experiment with Pyricularia grisea [5]. Moreover, the inhibition of growth at 100 µg/mL was 19.3% in the experiment on Botrytis cinerea [2] and 24% with Pyricularia grisea [6]. The inhibition of growth at 50 µg/mL with Botrytis cinerea [3] was determined as 4%; with Pyricularia grisea [8], 8.2%. In addition, the inhibition of growth at 10 µg/mL in the experiment on Botrytis cinerea [4] came to 0%; in the experiment on Pyricularia grisea [7], 3%.
In the case of `Cc1cccc2sc3nncn3c12` [TRICYCLAZOLE], the inhibition of growth at 200 µg/mL in the experiment on Berkeleyomyces basicola [9] is 66.6%; in the experiment on Alternaria solani [11] it was 0%; with Sclerotinia minor [13] it was 0%; in the experiment on Botrytis cinerea [1] it was 77.8%; in the experiment with Pyricularia grisea [5] it was 94%; in the experiment on Penicillium crustosum [15], 95%. Besides, the inhibition of growth at 200 µg/mL was 70.4% with Penicillium italicum [17], 60% with Trichoderma viride [19] and 50.2% in the experiment on Trichoderma harzianum [22]. Further, the inhibition of growth at 100 µg/mL worked out at 40.1% with Berkeleyomyces basicola [10]; 0% in the experiment on Alternaria solani [12]; 0% in the experiment with Sclerotinia minor [14]; 29.6% with Botrytis cinerea [2]; 62.3% with Pyricularia grisea [6]; 80.3% in the experiment on Penicillium crustosum [16]. For the same molecule, the inhibition of growth at 100 µg/mL came to 20.1% in the experiment with Penicillium italicum [18], 20.2% in the experiment with Trichoderma viride [20] and 20% in the experiment on Trichoderma harzianum [21]. Besides, the values for the inhibition of growth at 50 µg/mL in the experiment on Botrytis cinerea [3] and in the experiment on Pyricularia grisea [8] were 8.3% and 24.1%, respectively. For the same molecule, the inhibition of growth at 10 µg/mL in the experiment with Botrytis cinerea [4] and with Pyricularia grisea [7] was 0% throughout.
On to `Cc1nn(C)c2c1sc1nncn12`, for which the outcome in the experiment on Penicillium crustosum [23], with Pyricularia grisea [24], in the experiment on Alternaria solani [25], in the experiment with Botrytis cinerea [27], in the experiment with Botrytis cinerea [28] and in the experiment with Sclerotinia minor [29] was Active. The result in the experiment on Berkeleyomyces basicola [30], in the experiment on Penicillium italicum [31] and with Trichoderma harzianum [32] was Active. In the experiment with Botrytis cinerea [26], the outcome was inactive. Also, the inhibition of growth at 200 µg/mL with Berkeleyomyces basicola [9] came out at 0%; with Alternaria solani [11], 23.4%; in the experiment with Sclerotinia minor [13] it was 0%; in the experiment on Botrytis cinerea [1], 65.4%; in the experiment with Pyricularia grisea [5], 59.1%; with Penicillium crustosum [15], 10%. The inhibition of growth at 200 µg/mL in the experiment on Penicillium italicum [17], with Trichoderma viride [19] and with Trichoderma harzianum [22] was 0% each time. The inhibition of growth at 100 µg/mL was 0% in the experiment on Berkeleyomyces basicola [10]; 0% in the experiment with Alternaria solani [12]; 0% in the experiment with Sclerotinia minor [14]; 28.8% in the experiment with Botrytis cinerea [2]; 20.5% with Pyricularia grisea [6]; 0% in the experiment on Penicillium crustosum [16]. Moreover, the inhibition of growth at 100 µg/mL in the experiment with Penicillium italicum [18], with Trichoderma viride [20] and in the experiment with Trichoderma harzianum [21] was 0% in each case. Further, the inhibition of growth at 50 µg/mL with Botrytis cinerea [3] is 14.6%; with Pyricularia grisea [8], 13%. Further, the inhibition of growth at 10 µg/mL in the experiment with Botrytis cinerea [4] was 10.8%; in the experiment on Pyricularia grisea [7] it was 12.2%.
